Experimental data published in ChEMBL document CHEMBL4396943, “The tetrahydroxanthone-dimer phomoxanthone A is a strong inducer of apoptosis in cisplatin-resistant solid cancer cells” (Bioorg Med Chem, 2019).
Active and inactive are the calls of the source. The calls are words filed in the database; no cut-off is given here.

How the values were obtained:
[1] = test system: HCT-116; assay: Antiproliferative activity against human HCT116 cells assessed as reduction in cell viability incubated for 72 hrs by MTT assay; format: functional, cell-based; conditions: HCT-116, 72 h
Outline: (§1)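 Cells seeded overnight in 96-well plates, then exposed to increasing concentrations (compound dissolved in DMSO, diluted in medium) for the stated time. MTT (5 mg/ml in PBS) added for 15 min, formazan dissolved in DMSO, absorbance read at 544 nm minus 690 nm background. IC50 = concentration giving 50% signal decrease. At least three independent experiments in triplicate.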

[2] = test system: MDA-MB-231; assay: Potency index, ratio of cisplatin IC50 to compound IC50 for antiproliferative activity in human MDA-MB-231 cells assessed as reduction in cell viability incubated for 72 hrs by MTT assay; format: functional
Outline: (§2)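 Cells seeded in 96-well plates overnight, exposed 72 h to increasing concentrations. MTT (5 mg/ml) added for 15 min, formazan dissolved in DMSO, absorbance read at 544 nm with 690 nm background subtracted. IC50 is the concentration reducing signal by 50%. Three independent experiments in triplicate. CisR sublines made by weekly intermittent cisplatin exposure for 24–30 weeks.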

[3] = test system: A2780; assay: Antiproliferative activity against human A2780 cells assessed as reduction in cell viability incubated for 48 hrs by MTT assay; format: functional, cell-based; conditions: A2780, 48 h; outline: as §1
[4] = test system: A2780; assay: Cell cycle arrest in human A2780 cells assessed as accumulation at G1 phase at 5 uM incubated for 24 hrs by propidium iodide staining based flow cytometry (reference value: 61.8%); format: functional
Outline: (§3)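 After 24 h exposure, cells washed in ice-cold PBS. About 2 million cells fixed in cold 70% ethanol at −20 °C for at least 24 h. Stained with 0.1% Triton X-100, 200 µg/ml RNase A and 20 µg/ml propidium iodide in PBS, 15 min at 37 °C in the dark. DNA content read by flow cytometry with doublet discrimination. Medium as untreated control, paclitaxel as G2/M control. Three independent experiments.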

[5] = test system: A2780cisR; assay: Cell cycle arrest in human A2780cisR cells assessed as accumulation at G1 phase at 10 uM incubated for 24 hrs by propidium iodide staining based flow cytometry (reference value: 68.7%); format: functional; outline: as §3
[6] = test system: J82; assay: Cell cycle arrest in human J82 cells assessed as accumulation at G1 phase at 10 uM incubated for 24 hrs by propidium iodide staining based flow cytometry (reference value: 69.6%); format: functional; outline: as §3
[7] = test system: J82; assay: Cell cycle arrest in cisplatin resistant human J82 cells assessed as accumulation at G1 phase at 1 uM incubated for 24 hrs by propidium iodide staining based flow cytometry (reference value: 78.1%); format: functional; outline: as §3
[8] = test system: J82; assay: Cell cycle arrest in cisplatin resistant human J82 cells assessed as accumulation at G1 phase at 10 uM incubated for 24 hrs by propidium iodide staining based flow cytometry (reference value: 78.1%); format: functional; outline: as §3
[9] = test system: A2780cisR; assay: Induction of apoptosis in human A2780cisR cells assessed as accumulation in subG1 phase at 1 uM incubated for 24 hrs by propidium iodide staining based flow cytometry relative to control; format: functional
Outline: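 About 100,000 cells/well plated; after one day, treated 24 h. Cells lysed in hypotonic buffer (0.1% sodium citrate, 0.1% Triton X-100, 100 µg/ml propidium iodide) and kept overnight at 4 °C in the dark. Sub-G1 fraction measured by flow cytometry. Medium as control, cisplatin as positive control.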

[10] = test system: A2780cisR; assay: Induction of apoptosis in human A2780cisR cells assessed as depolarization of mitochondrial membrane potential incubated for 1 hr by TMRE staining based flow cytometry; format: functional, cell-based
Outline: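 Cells seeded overnight; complete medium swapped for FBS-free medium just before treatment to avoid TMRE ester cleavage. Exposure to PXA for 1 h, 2 h or 24 h. TMRE staining 20 min, cells collected by trypsinisation, ΔΨm read by flow cytometry. Medium served as negative control, 20 µM CCCP as positive control. Mean ± SEM reported.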

[11] = test system: A2780; assay: Induction of apoptosis in human A2780 cells assessed as depolarization of mitochondrial membrane potential at 1 uM incubated for 1 hr by TMRE staining based flow cytometry; format: functional
Outline: (§4)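 Cells seeded overnight; medium switched to FBS-free just before treatment to avoid TMRE ester cleavage. Exposure 1 h, 2 h or 24 h, then TMRE staining for 20 min. Cells trypsinized, centrifuged at 4 °C and read by flow cytometry. Medium as negative control, 20 µM CCCP as positive control. […]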

[12] = test system: A2780; assay: Induction of apoptosis in human A2780 cells assessed as increase in caspase 3 cleavage at 5 uM incubated for 24 hrs by proteome profiler analysis; format: functional, cell-based
Outline: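 A2780 and A2780CisR cells treated 24 h with 5 µM PXA; apoptosis-related proteins profiled with a human apoptosis antibody array following kit instructions.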

[13] = test system: A2780; assay: Induction of apoptosis in human A2780 cells assessed as decrease in cIAP expression at 5 uM incubated for 24 hrs by proteome profiler analysis; format: functional, cell-based
Outline: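 A2780 cells treated 24 h with 5 µM, then apoptosis-related proteins read on an antibody array (Proteome Profiler human apoptosis array) per kit instructions.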

[14] = test system: A2780cisR; assay: Effect on ROS generation in human A2780cisR cells at 316 nM incubated for 18 hrs by H2DCFDA staining based flow cytometry; format: functional, cell-based
Outline: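 Cells plated in 24-well plates (about 150,000/well) overnight, then exposed 18 h. Washed and moved to phenol red-free, serum-free RPMI-1640, then loaded with 10 µM H2DCF-DA for 30 min at 37 °C in the dark. One aliquot read directly, the other after 250 µM H2O2 for 1 h at 37 °C. DCF fluorescence read by flow cytometry. Three independent experiments.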

[15] = test system: A2780; assay: Reduction of H2O2-induced ROS generation in human A2780 cells at 316 nM incubated for 18 hrs by H2DCFDA staining based flow cytometry; format: functional, cell-based
Outline: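 Cells plated overnight in growth medium (approx. 150,000 cells/well), exposed to compound for 18 h. Then washed with PBS and moved to phenol red-free RPMI-1640 without FBS or antibiotics. Loaded with 10 µM H2DCF-DA, 30 min, 37 °C, dark. One aliquot then given 250 µM H2O2 for 1 h at 37 °C in the dark. DCF fluorescence read by flow cytometry; three independent experiments.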

[16] = test system: J82; assay: Ratio of IC50 for antiproliferative activity in human J82 cells to cisplatin-resistant human J82 cells assessed as reduction of cell viability incubated for 72 hrs by MTT assay; format: functional; outline: as §2
[17] = test system: A2780; assay: Induction of apoptosis in human A2780 cells assessed as decrease in mitochondrial membrane potential at 1 uM incubated for 24 hrs by TMRE staining based flow cytometry; format: functional, cell-based; outline: as §4
[18] = test system: J82; assay: Induction of apoptosis in cisplatin-resistant human J82 cells assessed as nuclear condensation by measuring reduced size and increased intensity of nuclei at 30 uM incubated for 24 hrs by hoechst 33342 staining based fluorescence microscopy; format: functional, cell-based

For `CC(=O)OC[C@]12Oc3c(-c4ccc(O)c5c4O[C@@]4(COC(C)=O)C(=C(O)C[C@@H](C)[C@H]4OC(C)=O)C5=O)ccc(O)c3C(=O)C1=C(O)C[C@@H](C)[C@H]2OC(C)=O` [PHOMOXANTHONE A], the IC50 [1] was 1820 nM, the “Ratio IC50” value [2] was 2 - 10 and the IC50 ([3]; read-out: IC50) was 1180 nM. For the same compound, the IC50 ([3]; read-out: pIC50 (converted)) was 1170 nM, the Activity [4] was 75.9% and the Activity [5] was 81.1%. It also gave an Activity [6] of 70.9%, an Activity [7] of 76.3% and an Activity [8] of 81.2%. The Activity [9] was 70%, the Activity [10] was “Dose-dependent effect” and the IC50 [10] was 1250 nM. The Activity [11] was 73%, the Activity [12] was “Active” and the Activity [13] was “Active”. For the same compound, the Activity [14] was “inactive”, the inhibition [15] was “inactive” and the “Ratio IC50” value [16] was 1.6. For the same compound, the Activity [17] was “Active” and the Activity [18] was “Active”.
